Assay results from ChEMBL document CHEMBL4229344 (Eur J Med Chem, 2018).

Legend:
[1] = target: Platelet-derived growth factor receptor alpha (Homo sapiens, UniProt P16234)
[2] = target: Mast/stem cell growth factor receptor Kit (Homo sapiens, UniProt P10721); assay: Inhibition of TEL-fused c-KIT (unknown origin) expressed in mouse BA/F3 cells assessed as growth inhibition after 72 hrs by CellTiter-Glo or CCK-8 assay; format: cell-based
Summary of the method: (§1)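 Parental BaF3 or IL-3-independent TEL-kinase BaF3 lines, made by retroviral infection and puromycin selection, grown in RPMI 1640 with 10% FBS. Cells seeded at 1–3 × 10^4 cells/mL with serial compound concentrations for 72 h. Viability read by CellTiter-Glo luminescence or CCK-8 absorbance at 450/655 nm and normalised to DMSO. GI50 obtained by triplicate testing with linear regression. Selectivity is the ratio of the two GI50 values.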

[3] = target: Platelet-derived growth factor receptor beta (Homo sapiens, UniProt P09619); assay: Inhibition of TEL-fused PDGFRbeta (unknown origin) expressed in mouse BA/F3 cells assessed as growth inhibition after 72 hrs by CellTiter-Glo or CCK-8 assay; format: cell-based
Sequence of Platelet-derived growth factor receptor beta (P09619 whole entry, the tested form may be a part): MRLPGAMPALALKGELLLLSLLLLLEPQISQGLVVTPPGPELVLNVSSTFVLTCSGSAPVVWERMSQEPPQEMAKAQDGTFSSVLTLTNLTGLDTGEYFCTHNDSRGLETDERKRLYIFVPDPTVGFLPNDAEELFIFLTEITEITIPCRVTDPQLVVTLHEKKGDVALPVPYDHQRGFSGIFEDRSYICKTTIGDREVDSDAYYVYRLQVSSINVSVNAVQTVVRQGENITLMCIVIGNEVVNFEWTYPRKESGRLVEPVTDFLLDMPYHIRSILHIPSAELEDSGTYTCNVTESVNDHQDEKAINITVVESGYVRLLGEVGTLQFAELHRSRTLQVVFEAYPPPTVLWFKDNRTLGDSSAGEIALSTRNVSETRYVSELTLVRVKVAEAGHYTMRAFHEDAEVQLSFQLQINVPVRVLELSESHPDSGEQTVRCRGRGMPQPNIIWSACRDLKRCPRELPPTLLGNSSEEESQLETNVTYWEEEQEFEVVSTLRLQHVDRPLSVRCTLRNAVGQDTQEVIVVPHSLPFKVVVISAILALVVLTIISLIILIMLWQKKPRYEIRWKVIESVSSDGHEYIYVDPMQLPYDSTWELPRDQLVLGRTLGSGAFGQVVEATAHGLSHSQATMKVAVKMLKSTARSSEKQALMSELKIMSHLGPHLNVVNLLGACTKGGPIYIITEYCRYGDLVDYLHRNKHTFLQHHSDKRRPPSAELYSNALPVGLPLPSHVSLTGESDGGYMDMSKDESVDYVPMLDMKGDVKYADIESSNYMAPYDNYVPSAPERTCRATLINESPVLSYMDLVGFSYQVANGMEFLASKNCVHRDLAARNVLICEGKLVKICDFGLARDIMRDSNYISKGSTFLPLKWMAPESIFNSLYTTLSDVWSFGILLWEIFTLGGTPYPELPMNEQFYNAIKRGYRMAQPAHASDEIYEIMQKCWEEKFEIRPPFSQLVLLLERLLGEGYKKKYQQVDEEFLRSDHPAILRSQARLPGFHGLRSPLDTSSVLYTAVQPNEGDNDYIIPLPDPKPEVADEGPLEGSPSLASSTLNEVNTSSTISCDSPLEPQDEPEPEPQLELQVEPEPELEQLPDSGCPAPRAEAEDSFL
Summary of the method: as §1

[4] = Cytotoxicity against mouse BA/F3 cells after 72 hrs by CellTiter-Glo or CCK-8 assay; format: cell-based, BaF3
Summary of the method: as §1

[5] = target: Vascular endothelial growth factor receptor 2 (Homo sapiens) (UniProt P35968)
Sequence of Vascular endothelial growth factor receptor 2 (Homo sapiens) (P35968 whole entry, the tested form may be a part): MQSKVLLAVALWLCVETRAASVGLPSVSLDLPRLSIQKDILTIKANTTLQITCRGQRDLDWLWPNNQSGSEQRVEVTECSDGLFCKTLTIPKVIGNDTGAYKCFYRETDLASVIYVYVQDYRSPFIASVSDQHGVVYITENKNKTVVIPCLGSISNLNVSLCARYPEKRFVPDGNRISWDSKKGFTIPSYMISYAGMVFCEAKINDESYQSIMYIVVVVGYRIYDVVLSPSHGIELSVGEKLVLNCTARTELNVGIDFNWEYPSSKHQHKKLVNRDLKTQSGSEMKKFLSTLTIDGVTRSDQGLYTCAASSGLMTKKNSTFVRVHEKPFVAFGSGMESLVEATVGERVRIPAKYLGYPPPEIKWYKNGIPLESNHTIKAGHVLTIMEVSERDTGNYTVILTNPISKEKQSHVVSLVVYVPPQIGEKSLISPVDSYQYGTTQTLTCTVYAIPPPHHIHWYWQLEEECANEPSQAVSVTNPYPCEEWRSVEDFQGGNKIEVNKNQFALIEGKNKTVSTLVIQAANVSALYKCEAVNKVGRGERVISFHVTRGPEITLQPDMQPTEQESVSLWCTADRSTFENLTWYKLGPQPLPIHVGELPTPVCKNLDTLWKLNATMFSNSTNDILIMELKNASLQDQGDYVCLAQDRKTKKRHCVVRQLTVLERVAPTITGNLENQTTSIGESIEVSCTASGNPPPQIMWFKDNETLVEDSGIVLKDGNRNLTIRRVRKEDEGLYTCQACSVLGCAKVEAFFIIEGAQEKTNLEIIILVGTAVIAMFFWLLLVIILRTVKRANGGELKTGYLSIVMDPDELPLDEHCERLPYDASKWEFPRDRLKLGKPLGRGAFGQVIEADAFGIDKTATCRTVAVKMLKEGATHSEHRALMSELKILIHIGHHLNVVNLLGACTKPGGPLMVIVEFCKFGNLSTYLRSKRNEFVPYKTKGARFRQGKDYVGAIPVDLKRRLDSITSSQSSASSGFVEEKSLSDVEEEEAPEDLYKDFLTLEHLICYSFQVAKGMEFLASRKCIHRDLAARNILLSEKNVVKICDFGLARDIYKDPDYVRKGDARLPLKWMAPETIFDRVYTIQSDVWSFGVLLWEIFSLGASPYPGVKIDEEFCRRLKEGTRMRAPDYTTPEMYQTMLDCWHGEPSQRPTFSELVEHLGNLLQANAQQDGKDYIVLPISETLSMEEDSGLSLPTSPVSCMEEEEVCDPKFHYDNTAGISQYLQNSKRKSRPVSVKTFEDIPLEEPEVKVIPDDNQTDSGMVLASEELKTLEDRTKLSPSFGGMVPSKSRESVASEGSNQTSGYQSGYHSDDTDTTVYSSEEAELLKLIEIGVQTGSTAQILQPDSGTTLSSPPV

Homo sapiens = species: Homo sapiens; assay: Selectivity index, ratio of GI50 for TEL-fused PDGFRbeta (unknown origin) expressed in mouse BA/F3 cells to GI50 for TEL-fused PDGFRalpha (unknown origin) expressed in mouse BA/F3 cells; format: cell-based
Summary of the method: as §1

Sequence of Platelet-derived growth factor receptor alpha (P16234 whole entry, the tested form may be a part): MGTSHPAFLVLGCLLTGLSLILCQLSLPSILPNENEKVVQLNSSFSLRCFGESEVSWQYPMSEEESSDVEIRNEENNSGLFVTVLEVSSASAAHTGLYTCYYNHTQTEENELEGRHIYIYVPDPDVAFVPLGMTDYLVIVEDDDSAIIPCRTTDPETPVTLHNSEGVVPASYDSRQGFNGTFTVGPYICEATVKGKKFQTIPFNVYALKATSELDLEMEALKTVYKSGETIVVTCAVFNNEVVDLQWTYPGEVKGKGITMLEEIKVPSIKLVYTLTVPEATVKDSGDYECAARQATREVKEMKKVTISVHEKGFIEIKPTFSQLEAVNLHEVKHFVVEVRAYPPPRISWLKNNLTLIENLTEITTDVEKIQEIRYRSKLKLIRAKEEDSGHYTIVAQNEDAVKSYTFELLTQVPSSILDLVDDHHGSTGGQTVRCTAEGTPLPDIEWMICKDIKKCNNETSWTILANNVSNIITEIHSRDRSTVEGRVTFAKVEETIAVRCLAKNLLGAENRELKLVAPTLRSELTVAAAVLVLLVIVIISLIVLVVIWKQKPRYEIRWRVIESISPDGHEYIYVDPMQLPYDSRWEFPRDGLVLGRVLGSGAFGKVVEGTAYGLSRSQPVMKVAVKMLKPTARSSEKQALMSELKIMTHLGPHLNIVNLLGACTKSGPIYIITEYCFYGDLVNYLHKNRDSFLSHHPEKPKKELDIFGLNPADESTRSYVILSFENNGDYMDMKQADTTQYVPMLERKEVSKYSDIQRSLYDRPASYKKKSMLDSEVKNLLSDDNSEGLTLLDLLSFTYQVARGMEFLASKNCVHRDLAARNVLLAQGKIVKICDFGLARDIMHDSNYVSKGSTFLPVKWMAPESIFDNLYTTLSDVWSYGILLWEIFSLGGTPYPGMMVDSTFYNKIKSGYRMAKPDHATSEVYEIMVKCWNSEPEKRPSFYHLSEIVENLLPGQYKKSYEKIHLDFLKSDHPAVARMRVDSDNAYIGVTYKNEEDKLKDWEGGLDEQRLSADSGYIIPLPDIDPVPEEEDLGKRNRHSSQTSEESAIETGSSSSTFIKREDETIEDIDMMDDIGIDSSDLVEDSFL
Sequence of Mast/stem cell growth factor receptor Kit (P10721 whole entry, the tested form may be a part): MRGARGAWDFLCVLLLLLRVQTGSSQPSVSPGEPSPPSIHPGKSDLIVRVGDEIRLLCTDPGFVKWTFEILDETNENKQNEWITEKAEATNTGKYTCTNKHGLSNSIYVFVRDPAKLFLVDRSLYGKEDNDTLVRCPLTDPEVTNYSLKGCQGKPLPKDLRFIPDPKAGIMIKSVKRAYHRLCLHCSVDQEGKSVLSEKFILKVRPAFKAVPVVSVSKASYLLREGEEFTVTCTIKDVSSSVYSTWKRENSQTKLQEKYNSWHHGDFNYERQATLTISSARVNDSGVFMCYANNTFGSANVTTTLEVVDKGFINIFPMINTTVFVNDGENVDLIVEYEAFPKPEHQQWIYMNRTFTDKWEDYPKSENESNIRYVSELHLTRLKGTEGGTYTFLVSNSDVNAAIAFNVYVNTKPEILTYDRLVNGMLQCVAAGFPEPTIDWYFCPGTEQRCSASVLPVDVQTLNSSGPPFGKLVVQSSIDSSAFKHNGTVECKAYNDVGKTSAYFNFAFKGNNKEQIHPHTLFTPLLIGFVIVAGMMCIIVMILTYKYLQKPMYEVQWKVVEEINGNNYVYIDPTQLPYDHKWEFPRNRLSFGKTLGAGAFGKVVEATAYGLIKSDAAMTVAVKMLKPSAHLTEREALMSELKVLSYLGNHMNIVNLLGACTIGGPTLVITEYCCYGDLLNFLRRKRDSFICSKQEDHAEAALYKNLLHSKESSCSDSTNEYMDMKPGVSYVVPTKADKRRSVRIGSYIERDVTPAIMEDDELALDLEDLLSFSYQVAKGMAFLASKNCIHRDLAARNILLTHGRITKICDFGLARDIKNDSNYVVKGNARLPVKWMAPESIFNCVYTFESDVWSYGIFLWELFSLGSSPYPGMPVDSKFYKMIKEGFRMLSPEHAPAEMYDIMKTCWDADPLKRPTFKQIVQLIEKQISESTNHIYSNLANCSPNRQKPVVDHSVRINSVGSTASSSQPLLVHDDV

SMILES	GI50 [1] [µM]	GI50 [2] [µM]	GI50 [3] [µM]	GI50 at 72 h [4] [µM]	GI50 [5] [µM]	RatioGI50 (Homo sapiens)
Cc1ccc(NC(=O)c2ccc(CN(CCN(C)C)C(=O)C(C)(C)C)cc2)cc1Nc1nccc(-c2cccnc2)n1	0.017	2.53	0.061	> 10	5.48	–
Cc1ccc(NC(=O)c2ccc(CNC(=O)c3cccnc3)c(C(F)(F)F)c2)cc1Nc1nccc(-c2cccnc2)n1	0.005	0.066	0.082	8.33	3.41	–
CCC(=O)Nc1ccc(C(=O)Nc2ccc(C)c(Nc3nccc(-c4cccnc4)n3)c2)cc1	0.012	4.94	0.888	> 10	6.27	–
C=CC(=O)Nc1cccc(C(=O)Nc2ccc(C)c(Nc3nccc(-c4cccnc4)n3)c2)c1	0.008	1.53	0.173	2.48	1.57	–
Cc1ccc(NC(=O)c2ccc(CN(CCO)C(=O)CN(C)C)cc2)cc1Nc1nccc(-c2cccnc2)n1	0.363	> 10	3.88	> 10	> 10	–
C=CC(=O)NCc1ccc(C(=O)Nc2ccc(C)c(Nc3nccc(-c4cccnc4)n3)c2)cc1C(F)(F)F	0.059	0.3	0.161	> 10	> 10	–
C/C=C/C(=O)N(CCN(C)C)Cc1ccc(C(=O)Nc2ccc(C)c(Nc3nccc(-c4cccnc4)n3)c2)cc1	0.054	> 10	0.219	> 10	8.54	–
Cc1ccc(NC(=O)c2ccc(CNC(=O)c3cccnc3)cc2)cc1Nc1nccc(-c2cccnc2)n1	0.014	0.216	0.341	1.12	0.348	–
C=CC(=O)NCc1ccc(C(=O)Nc2ccc(C)c(Nc3nccc(-c4cccnc4)n3)c2)cc1	–	> 10	0.155	> 10	–	–
Cc1ccc(NC(=O)c2ccc(CN(CCN(C)C)C(=O)c3ccno3)cc2)cc1Nc1nccc(-c2cccnc2)n1	0.166	> 10	0.787	> 10	> 10	–
Cc1ccc(NC(=O)c2ccc(CN(CCN(C)C)C(=O)c3cccs3)cc2)cc1Nc1nccc(-c2cccnc2)n1	0.056	> 10	0.207	> 10	> 10	–
Cc1ccc(C(=O)N(CCN(C)C)Cc2ccc(C(=O)Nc3ccc(C)c(Nc4nccc(-c5cccnc5)n4)c3)cc2)cc1	0.1	> 10	0.24	> 10	> 10	–
C=CS(=O)(=O)NCc1ccc(C(=O)Nc2ccc(C)c(Nc3nccc(-c4cccnc4)n3)c2)cc1	0.013	0.58	0.048	7.71	1.56	–
CCN(CC)CCN(Cc1ccc(C(=O)Nc2ccc(C)c(Nc3nccc(-c4cccnc4)n3)c2)cc1)C(=O)c1cccnc1	0.033	> 10	0.699	> 10	> 10	–
C=CC(=O)N(CCN(CC)CC)Cc1ccc(C(=O)Nc2ccc(C)c(Nc3nccc(-c4cccnc4)n3)c2)cc1	0.344	5.14	1.1	5.45	4.55	–
C=CC(=O)N(CCN(C)C)Cc1ccc(C(=O)Nc2ccc(C)c(Nc3nccc(-c4cccnc4)n3)c2)cc1	0.011	> 10	0.35	> 10	> 10	> 30

SMILES	GI50 [1] [µM]	GI50 [2] [µM]	GI50 [3] [µM]	GI50 at 72 h [4] [µM]	GI50 [5] [µM]	RatioGI50 (Homo sapiens)
CCCC(=O)N(CCN(C)C)Cc1ccc(C(=O)Nc2ccc(C)c(Nc3nccc(-c4cccnc4)n3)c2)cc1	0.025	5.75	0.09	> 10	4.76	–
CCC(=O)NCc1cccc(C(=O)Nc2ccc(C)c(Nc3nccc(-c4cccnc4)n3)c2)c1	0.015	2.92	0.221	4.75	3.22	–
Cc1ccc(NC(=O)c2ccc(CN(CCN(C)C)C(=O)C(C)C)cc2)cc1Nc1nccc(-c2cccnc2)n1	0.039	6.11	0.123	> 10	8.64	–
Cc1ccc(NC(=O)c2ccc(CN(CCO)C(=O)c3cccnc3)cc2)cc1Nc1nccc(-c2cccnc2)n1	0.353	> 10	3.02	> 10	> 10	–
Cc1ccc(NC(=O)c2ccc(CNCCN(C)C)cc2)cc1Nc1nccc(-c2cccnc2)n1	0.024	5	0.125	> 10	4.88	–
CCC(=O)NCc1ccc(C(=O)Nc2ccc(C)c(Nc3nccc(-c4cccnc4)n3)c2)cc1	0.014	6.22	0.201	> 10	> 10	–
CCC(=O)N(CCN(C)C)Cc1ccc(C(=O)Nc2ccc(C)c(Nc3nccc(-c4cccnc4)n3)c2)cc1	0.036	> 10	0.504	> 10	> 10	14
C=CC(=O)N(CCC(C)C)Cc1ccc(C(=O)Nc2ccc(C)c(Nc3nccc(-c4cccnc4)n3)c2)cc1	0.019	3.94	0.23	5.62	5.74	–
C=CC(=O)Nc1ccc(C(=O)Nc2ccc(C)c(Nc3nccc(-c4cccnc4)n3)c2)cc1	–	2.94	0.757	5.6	2.03	–
Cc1ccc(NC(=O)c2ccc(CN(CCN(C)C)C(=O)CN(C)C)cc2)cc1Nc1nccc(-c2cccnc2)n1	0.12	> 10	9.2	> 10	> 10	–
Cc1ccc(NC(=O)c2ccc(NC(=O)c3cccnc3)cc2)cc1Nc1nccc(-c2cccnc2)n1	0.013	0.426	0.583	1.7	0.882	–
CCC(=O)Nc1cc(C(=O)Nc2ccc(C)c(Nc3nccc(-c4cccnc4)n3)c2)cc(C(F)(F)F)c1	0.039	0.104	0.231	> 10	> 10	–
Cc1ccc(NC(=O)c2ccc(CN(CCN3CCCC3)C(=O)c3cccnc3)cc2)cc1Nc1nccc(-c2cccnc2)n1	0.039	> 10	0.934	> 10	> 10	–
Cc1ccc(NC(=O)c2ccc(CN(CCN(C)C)C(=O)C3CC3)cc2)cc1Nc1nccc(-c2cccnc2)n1	0.112	> 10	0.437	> 10	> 10	–
C=CC(=O)NCc1cccc(C(=O)Nc2ccc(C)c(Nc3nccc(-c4cccnc4)n3)c2)c1	0.16	4.75	0.244	> 10	> 10	–
C=CC(=O)Nc1cc(C(=O)Nc2ccc(C)c(Nc3nccc(-c4cccnc4)n3)c2)cc(C(F)(F)F)c1	0.013	0.25	0.098	5.46	3.34	–
